Measurements: paper PMC4334733 (International journal of toxicology, 2015)
Values joined by “and” are separate entries in the source; they are usually repeats but may differ in a detail not shown here. Equal entries are not always repeated. “Also recorded” adds a separate entry of the source. Structures can show the parent of a compound that is named as a salt. Blank lines part the entries; values can stand above or below the molecule they belong to.

Tests used:
Female BALB/c mice = assay: 13-week daily oral toxicity study of TDF; format: in vivo, mouse; details: for Clinical Chemistry, Day 29 and Day 92: CHO cholesterol, TRI triglycerides
kidney gene expression = assay: Toxicogenomics: microarray gene expression analysis of kidney; format: in vivo, mouse
liver gene expression = assay: Toxicogenomics: microarray gene expression analysis of liver; format: in vivo, mouse; details: 1000 mg/kg TDF for 91 days vs vehicle
In short: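 Female BALB/c mice received 1000 mg/kg by daily oral gavage for 91 days, or vehicle (50 mM trisodium citrate dihydrate), n=7 per group. They were killed on Day 92, 24 hr after the last dose. Total RNA from a 20–50 mg left liver lobe section was hybridized to Mouse Gene 1.0 ST arrays. Fold change versus vehicle was tested by t-test with Benjamini-Hochberg correction.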

Wistar rats = details: 600 mg/kg TDF for 5 weeks; cited from earlier work
rats = details: oral 100 mg/kg TDF for 8 weeks; cited from earlier work
[1] = format: in vivo, mouse
In short: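 Female BALB/c mice were gavaged daily (10 ml/kg) at 50, 500 or 1000 mg/kg; the vehicle was 50 mM trisodium citrate dihydrate. Tenofovir was quantified against 2.5–2000 ng/ml plasma standards using peak area ratio to indinavir and 1/y-weighted linear regression. Noncompartmental Cmax, Tmax and AUClast were derived.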

[2] = kidney, 1000 mg/kg TDF for 91 days vs vehicle, regulation Down, p<0.05, N=7
[3] = kidney, 1000 mg/kg TDF for 91 days vs vehicle, regulation Up, p<0.05, N=7

SMILES: CC(C)OC(=O)OCOP(=O)(CO[C@H](C)Cn1cnc2c(N)ncnc21)OCOC(=O)OC(C)C [TDF, Tenofovir disoproxil fumarate]
Survival (Female BALB/c mice; TDF 0, 50, 500 or 1000 mg/kg po daily for 1, 28 or 91 days): All animals survived until their scheduled sacrifice
Clinical Observations: Gasping (incidence) (Female BALB/c mice; TDF 50 mg/kg po daily): 0
Clinical Observations: Hunched Posture (incidence) (Female BALB/c mice; TDF 50 mg/kg po daily): 0
Clinical Observations: Hypoactivity (incidence) (Female BALB/c mice; TDF 50 mg/kg po daily): 0
Clinical Observations: Ruffled Fur (incidence) (Female BALB/c mice; TDF 50 mg/kg po daily): 9 out of 35 and 9 of 35
Mortality (Female BALB/c mice; TDF 50 mg/kg po daily): 0
Clinical Chemistry, Day 29 and Day 92 (Female BALB/c mice; TDF 50 mg/kg po daily): ^↓(CHO, TRI)
Clinical Observations: Gasping (incidence) (Female BALB/c mice; TDF 500 mg/kg po daily): 0
Clinical Observations: Hunched Posture (incidence) (Female BALB/c mice; TDF 500 mg/kg po daily): 0
Clinical Observations: Hypoactivity (incidence) (Female BALB/c mice; TDF 500 mg/kg po daily): 0
Clinical Observations: Ruffled Fur (incidence) (Female BALB/c mice; TDF 500 mg/kg po daily): 9 out of 35 and 9 of 35
Mortality (Female BALB/c mice; TDF 500 mg/kg po daily): 0
Clinical Chemistry, Day 29 and Day 92 (Female BALB/c mice; TDF 500 mg/kg po daily): ^↓(CHO, TRI)
Clinical Observations: Gasping (incidence) (Female BALB/c mice; TDF 1000 mg/kg po daily): two mice and 2 of 35
Clinical Observations: Hunched Posture (incidence) (Female BALB/c mice; TDF 1000 mg/kg po daily): one mouse and 1 of 35
Clinical Observations: Hypoactivity (incidence) (Female BALB/c mice; TDF 1000 mg/kg po daily): two mice and 2 of 35
Clinical Observations: Ruffled Fur (incidence) (Female BALB/c mice; TDF 1000 mg/kg po daily): 31 out of 35 and 31 of 35
Histopathology: Liver (Days 29 and 92) (Female BALB/c mice; TDF 1000 mg/kg po daily): Minimal/Mild Cytomegaly
Mortality (Female BALB/c mice; TDF 1000 mg/kg po daily): 0
Body Weight (Female BALB/c mice; TDF 1000 mg/kg po daily, vs control): significantly lower mean body weights; also recorded: ^↓(Days 36 and 43)
Clinical Chemistry, Day 29 and Day 92 (Female BALB/c mice; TDF 1000 mg/kg po daily): ^↓(CHO, TRI)
Liver cytomegaly after 4-week recovery (Female BALB/c mice; TDF 1000 mg/kg, Day 119 necropsy): not present; also recorded: not observed
Decreases in cholesterol (CHO) and triglyceride (TRI) levels (Female BALB/c mice; TDF 1000 mg/kg, study Days 29 and 92): 30–48%
Liver cytomegaly, minimal or mild (incidence) (Female BALB/c mice; TDF 1000 mg/kg/day for 28 days, necropsy Day 29): 7 of 10
Liver cytomegaly, minimal or mild (incidence) (Female BALB/c mice; TDF 1000 mg/kg/day for 91 days, necropsy Day 92): 6 of 15
Histopathologic changes in the kidneys (Female BALB/c mice; any dose group): No histopathologic changes
Fold change of gene expression in the kidney (all changes) (kidney gene expression; 1000 mg/kg TDF vs vehicle, Day 92): less than 2 fold
Fold Change, Cyp4b1 (kidney gene expression; [2]): 1.60 fold
Fold Change, Polr3e (kidney gene expression; [2]): 1.87 fold
Fold Change, Gm10804 (predicted gene 10804) (kidney gene expression; [3]): 1.65 fold
Fold Change, Rorc (RAR-related orphan receptor gamma) (kidney gene expression; [3]): 1.77 fold
Fold Change, Cml3 (camello-like 3) (liver gene expression; down expressed, p<0.05, N=7): 2.08 fold
Fold Change, Gm4952 (liver gene expression; down expressed, p<0.05, N=7): 2.15 fold
Fold Change, Gm15401 (liver gene expression; down expressed, p<0.05, N=7): 2.44 fold
Fold Change, Rgs16 (liver gene expression; down expressed, p<0.05, N=7): 2.86 fold
Fold Change, Serpinb1a (liver gene expression; down expressed, p<0.05, N=7): 2.70 fold
Fold Change, Gria3 (liver gene expression; upward expressed, p<0.05, N=7): 3.34 fold
Fold Change, Phlda3 (liver gene expression; upward expressed, p<0.05, N=7): 2.41 fold
Fold Change, Rdh11 (liver gene expression; upward expressed, p<0.05, N=7): 2.09 fold
Fold Change, Snord116 (liver gene expression; upward expressed, p<0.05, N=7): 2.15 fold
Fold Change, Sult1e1 (liver gene expression; upward expressed, p<0.05, N=7): 4.39 fold
Fold Change, Cdkn1a (cyclin-dependent kinase inhibitor 1A, P21) (liver gene expression; upward expressed, p<0.05, N=7, 1000 mg/kg): 3.7 fold and 3.70 fold
Nephrotoxicity (Wistar rats): nephrotoxicity was observed
Renal toxicity (rats): induced renal toxicity

Mouse AUC plasma level of tenofovir relative to healthy volunteers ([1]; after 1000 mg/kg dose, human value ref 29): approximately eight
Accumulation between dosing Days 1 and 91 (Cmax or AUC) ([1]; plasma tenofovir, oral TDF 50-1000 mg/kg daily): no evidence of accumulation
SMILES: C[C@H](Cn1cnc2c(N)ncnc21)OCP(=O)(O)O [Tenofovir]
Liver cytomegaly (Female BALB/c mice; 50 or 500 mg/kg/day): not present
